Results on 1 compound are retold here after ChEMBL document CHEMBL1138476 (J Med Chem, 2009).

As a reminder, the Cmax is the maximum level reached in the sampled fluid or tissue.

Series [1] relates to Canis familiaris. The series is described as follows: Effect on respiratory function in spontaneously breathing mongrel dog assessed as change in pulmonary compliance at 5 mg/kg after intravenous infusion for 15 mins (RVb= 0.8+/-2.0 %). Type of series: functional, Canis lupus familiaris.
The test system of series [2] is Canis familiaris. The series is described as follows: Effect on respiratory function in spontaneously breathing mongrel dog assessed as change in tidal volume at 5 mg/kg after intravenous infusion for 60 mins (RVb= 13.0+/-10.3 %). Type of series: functional, Canis lupus familiaris.
In series [3] the test system is Canis familiaris. The series is described as follows: Effect on respiratory function in spontaneously breathing mongrel dog assessed as change in minute volume at 5 mg/kg after intravenous infusion for 6 mins (RVb= -3.6+/-7.5 %). Type of series: functional, Canis lupus familiaris.
Series [4] relates to Canis familiaris. The series is described as follows: Effect on respiratory function in spontaneously breathing mongrel dog assessed as change in intrapleural pressure at 5 mg/kg after intravenous infusion for 15 mins (RVb= 12.6+/-17.1 %). Type of series: functional, Canis lupus familiaris.
Series [5] has as its system Rattus norvegicus. The series is described as follows: Effect on acute renal function in rat assessed as change in osmolality in urine per 100 gm body weight at 30 mg/kg, po (RVb= 325+/-1.9 mg/dl). Type of series: functional.
Series [6] is described as follows: Cmax in rat at 5 mg/kg, po. Type of series: ADME, organism-based. Set-up: dose 5 mg/kg, route oral. To be noted: in vivo. The essentials:
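Rats (n = 3) received 1 mg/kg iv in 10% DMAC, 70% propylene glycol and deionized water, or 5 mg/kg orally in 0.5% methylcellulose.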

Molecules are shown by their SMILES.

In the case of `CC[C@@H](C)Nc1nc(C)nc2c(-c3ccc(OC)nc3C)c(C)nn12` [PEXACERFONT], the Activity was -2.2% in series [1]; 11.5% in series [2]; 28.1% in series [3]; 6.5% in series [4]; 240 milliosmole in series [5]. The maximum concentration (Cmax) in series [6] stood at 1260 nM.
